From ChEMBL document CHEMBL4819119, “Design and evaluation of 1,2,3-dithiazoles and fused 1,2,4-dithiazines as anti-cancer agents” (Bioorg Med Chem Lett, 2021)

Legend:
MCF7 = test: Cytotoxicity against human MCF7 cells assessed as reduction in cell viability incubated for 72 hrs by alamar blue assay; type: functional, cell-based; settings: MCF7, 72 h
Method in brief: (§1)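 Cells seeded in 384-well plates and dosed 24 h after plating, in quadruplicate. Viability was read by alamarBlue fluorescence at 72 h. IC50 came from nonlinear regression as the mean of 4 replicates. Growth media carried 10% FBS and 1% pen/strep: UCH1/UCH2 in 4:1 IMDM:RPMI-1640 in gel-coated flasks; A431, PANC1 and WS1 in DMEM; DU145 and MCF7 in MEM; 5637 in RPMI-1640.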

5637 = test: Cytotoxicity against human 5637 cells assessed as reduction in cell viability incubated for 72 hrs by alamar blue assay; type: functional, cell-based; settings: Homo sapiens, 5637, 72 h; method in brief: as §1
DU-145 = test: Cytotoxicity against human DU-145 cells assessed as reduction in cell viability incubated for 72 hrs by alamar blue assay; type: functional, cell-based; settings: DU-145, 72 h; method in brief: as §1
PANC-1 = test: Cytotoxicity against human PANC1 cells assessed as reduction in cell viability incubated for 72 hrs by alamar blue assay; type: functional, cell-based; settings: PANC-1, 72 h; method in brief: as §1
[1] = Cytotoxicity against human UCH1 cells assessed as reduction in cell viability incubated for 72 hrs by alamar blue assay; type: functional, cell-based; settings: UCH1, 72 h; method in brief: as §1
[2] = Cytotoxicity against human UCH2 cells assessed as reduction in cell viability incubated for 72 hrs by alamar blue assay; type: functional, cell-based; settings: UCH2, 72 h; method in brief: as §1
A-431 = test: Cytotoxicity against human A-431 cells assessed as reduction in cell viability incubated for 72 hrs by alamar blue assay; type: functional, cell-based; settings: A-431, 72 h; method in brief: as §1
[3] = Cytotoxicity against human WS1 cells assessed as reduction in cell viability incubated for 72 hrs by alamar blue assay; type: cell-based; settings: WS1, 72 h; method in brief: as §1

SMILES	IC50 (MCF7)	IC50 5637	IC50 (DU-145)	IC50 (PANC-1)	IC50 [1]	IC50 [2]	IC50 (A-431)	IC50 [3]
N#CC1=Nc2c(c(-c3ccccc3)nn2Cc2ccccc2)SS1	54 µM	8.7 µM	32 µM	> 100 µM	> 100 µM	> 100 µM	54 µM	51 µM
N#CC1=Nc2c(c(-c3ccccc3)nn2-c2ccccc2)SS1	36 µM	14 µM	16 µM	75 µM	55 µM	68 µM	72 µM	> 100 µM
CSc1ccc(/N=c2\ssnc2Cl)cc1	36 µM	34 µM	14 µM	86 µM	38 µM	37 µM	51 µM	66 µM
O=S(=O)(Nc1ncccn1)c1ccc(/N=c2\ssnc2Cl)cc1	3 µM	39 µM	29 µM	37 µM	34 µM	19 µM	> 100 µM	> 100 µM
Clc1nss/c1=N\c1cc(-c2ccccc2)n[nH]1	9.3 µM	16 µM	11 µM	23 µM	59 µM	38 µM	> 100 µM	> 100 µM
O=c1ssnc1N1CCN(CCSc2nc3ccccc3s2)CC1	9.9 µM	33 µM	22 µM	77 µM	25 µM	31 µM	90 µM	92 µM
Clc1nss/c1=N\c1ccc(Oc2ccccc2)cc1	35 µM	35 µM	> 100 µM	55 µM	30 µM	33 µM	> 100 µM	> 100 µM
c1ccc(/N=c2\ssnc2N2CCN(CCNc3ccccc3)CC2)cc1	10 µM	18 µM	55 µM	67 µM	25 µM	21 µM	87 µM	55 µM
O=C(OCCN1CCN(c2nss/c2=N\c2ccccc2)CC1)c1ccccc1	17 µM	13 µM	30 µM	60 µM	23 µM	34 µM	36 µM	38 µM
N#Cc1c(Br)cccc1/N=c1\ssnc1Cl	28 µM	14 µM	42 µM	13 µM	39 µM	65 µM	> 100 µM	> 100 µM
CCCCOc1ccc(/N=c2\ssnc2Cl)cc1	42 µM	18 µM	52 µM	> 100 µM	54 µM	48 µM	> 100 µM	> 100 µM
O=C1c2ccccc2C(=O)N1CCN1CCN(c2nssc2=S)CC1	51 µM	25 µM	23 µM	73 µM	46 µM	> 100 µM	> 100 µM	> 100 µM
Cc1cc(/N=c2\ssnc2Cl)n(Cc2ccccc2)n1	18 µM	2.1 µM	10 µM	26 µM	33 µM	30 µM	27 µM	15 µM
Clc1nss/c1=N\c1cccc(Br)c1	6.7 µM	53 µM	27 µM	38 µM	40 µM	59 µM	> 100 µM	94 µM
O=S(=O)(Nc1nccs1)c1ccc(/N=c2\ssnc2Cl)cc1	49 µM	27 µM	92 µM	97 µM	30 µM	36 µM	> 100 µM	> 100 µM
N#CSCCN1CCN(c2nssc2=O)CC1	5.4 µM	39 µM	3.3 µM	11 µM	12 µM	14 µM	25 µM	17 µM
